Data on three molecules can be found in ChEMBL document CHEMBL4038305, “Benzoxaborole Antimalarial Agents. Part 5. Lead Optimization of Novel Amide Pyrazinyloxy Benzoxaboroles and Identification of a Preclinical Candidate” (J Med Chem, 2017).

The subject of the first test is Plasmodium berghei. Kind of test: Antimalarial activity against Plasmodium berghei infected in Swiss Webster mouse assessed as mouse survival rate at 100 mg/kg administered once daily via oral gavage for 4 consecutive days beginning 1 hr after infection measured on day 6 post infection relative to control. The class given is functional.
Conditions: not given
Put shortly: (§1)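 Mice given an intraperitoneal injection of P. berghei-infected erythrocytes taken from a previously infected animal. Oral dosing once daily for 4 consecutive days, starting 1 h after infection. Vehicle: polyethylene glycol 300/propylene glycol/water (weight ratio 55/25/20). Percent survival recorded daily from day 4 to day 20. Chloroquine 30 mg/kg and vehicle-only groups served as controls.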
As to `CCC[C@H](CO)NC(=O)c1cnc(Oc2ccc3c(c2C)B(O)OC3)cn1`, the survival at 100 mg/kg was determined as 100%.

Regarding `Cc1c(Oc2cnc(C(=O)NCCO)cn2)ccc2c1B(O)OC2`, the survival at 100 mg/kg stood at 100%.

For the molecule `Cc1c(Oc2cnc(C(=O)NC(C)CO)cn2)ccc2c1B(O)OC2` (centres undefined), the survival at 100 mg/kg amounted to 100%.

Another test relates to Plasmodium berghei. Briefly: Antimalarial activity against Plasmodium berghei infected in Swiss Webster mouse assessed as mouse survival rate administered once daily via oral gavage for 4 consecutive days beginning 1 hr after infection measured on day 4 post infection. The class given is functional.
Conditions: not given
Put shortly:
as §1
As to `CCC[C@H](CO)NC(=O)c1cnc(Oc2ccc3c(c2C)B(O)OC3)cn1`, the ED90 came to 11.7 mg/kg.

Regarding `Cc1c(Oc2cnc(C(=O)NCCO)cn2)ccc2c1B(O)OC2`, the ED90 was determined as 56.1 mg/kg.

With `Cc1c(Oc2cnc(C(=O)NC(C)CO)cn2)ccc2c1B(O)OC2` (centres undefined), the ED90 is 44.3 mg/kg.

The subject of another test is Plasmodium berghei. Kind of test: Antimalarial activity against Plasmodium berghei infected in Swiss Webster mouse assessed as mouse survival rate at 11 mg/kg administered once daily via oral gavage for 4 consecutive days beginning 1 hr after infection measured on day 4 post infection relative to control. Format: functional.
Conditions: not given
Put shortly:
(§2)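 P. berghei-infected erythrocytes taken from a previously infected mouse were injected intraperitoneally. Oral dosing, once daily for 4 consecutive days, began 1 h after infection, in polyethylene glycol 300/propylene glycol/water (55/25/20 by weight). Chloroquine at 30 mg/kg was the positive control, with a vehicle-only group. Percent survival was recorded daily from day 4 to day 20.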
With `CCC[C@H](CO)NC(=O)c1cnc(Oc2ccc3c(c2C)B(O)OC3)cn1`, the survival at 11 mg/kg was 100%.

For the molecule `Cc1c(Oc2cnc(C(=O)NCCO)cn2)ccc2c1B(O)OC2`, the survival at 11 mg/kg amounted to 100%.

Regarding `Cc1c(Oc2cnc(C(=O)NC(C)CO)cn2)ccc2c1B(O)OC2` (centres undefined), the survival at 11 mg/kg was determined as 100%.

The test system of a further test is Plasmodium berghei. Briefly: Antimalarial activity against Plasmodium berghei infected in Swiss Webster mouse assessed as mouse survival rate at 11 mg/kg administered once daily via oral gavage for 4 consecutive days beginning 1 hr after infection measured on day 5 post infection relative to control. Format: functional.
Conditions: not given
Put shortly:
as §2
`CCC[C@H](CO)NC(=O)c1cnc(Oc2ccc3c(c2C)B(O)OC3)cn1`: the survival at 11 mg/kg was found to be 100%.

For `Cc1c(Oc2cnc(C(=O)NCCO)cn2)ccc2c1B(O)OC2`, the survival at 11 mg/kg was 100%.

As to `Cc1c(Oc2cnc(C(=O)NC(C)CO)cn2)ccc2c1B(O)OC2` (centres undefined), the survival at 11 mg/kg came out at 40%.

Another test concerns Plasmodium berghei. Briefly: Antimalarial activity against Plasmodium berghei infected in Swiss Webster mouse assessed as mouse survival rate at 100 mg/kg administered once daily via oral gavage for 4 consecutive days beginning 1 hr after infection measured on day 8 post infection relative to control. Format: functional.
Conditions: not given
Put shortly: as §1
On to `CCC[C@H](CO)NC(=O)c1cnc(Oc2ccc3c(c2C)B(O)OC3)cn1`, for which the survival at 100 mg/kg came out at 100%.

On to `Cc1c(Oc2cnc(C(=O)NCCO)cn2)ccc2c1B(O)OC2`, for which the survival at 100 mg/kg stood at 40%.

Regarding `Cc1c(Oc2cnc(C(=O)NC(C)CO)cn2)ccc2c1B(O)OC2` (centres undefined), the survival at 100 mg/kg was determined as 100%.

The subject of another test is Plasmodium falciparum. Briefly: Antimalarial activity against chloroquine-sensitive Plasmodium falciparum 3D7 infected in human erythrocytes assessed as reduction in [3H]-hypoxanthine incorporation preincubated for 24 hrs followed by [3H]-hypoxanthine addition measured after 24 hrs by scintillation counting method. The class given is functional, cell-based.
Conditions: not given
Put shortly: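 P. falciparum 3D7 cultures were exposed to the compound for 48 h, with atovaquone as the reference control. IC50 was taken from three replicates.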
Take `CCC[C@H](CO)NC(=O)c1cnc(Oc2ccc3c(c2C)B(O)OC3)cn1`: the IC50 was determined as 201 nM.

`Cc1c(Oc2cnc(C(=O)NCCO)cn2)ccc2c1B(O)OC2`: the IC50 was determined as 1080 nM.

As to `Cc1c(Oc2cnc(C(=O)NC(C)CO)cn2)ccc2c1B(O)OC2` (centres undefined), the IC50 was found to be 994 nM.

A further test relates to Plasmodium berghei. Briefly: Antimalarial activity against Plasmodium berghei infected in Swiss Webster mouse assessed as mouse survival rate at 1.2 mg/kg administered once daily via oral gavage for 4 consecutive days beginning 1 hr after infection measured on day 4 post infection relative to control. The class given is functional.
Conditions: not given
Put shortly: as §1
Turning to `CCC[C@H](CO)NC(=O)c1cnc(Oc2ccc3c(c2C)B(O)OC3)cn1`, the survival at 1.2 mg/kg was 100%.

`Cc1c(Oc2cnc(C(=O)NCCO)cn2)ccc2c1B(O)OC2`: the survival at 1.2 mg/kg stood at 100%.

In another test the test system is Plasmodium berghei. Briefly: Antimalarial activity against Plasmodium berghei infected in Swiss Webster mouse assessed as mouse survival rate at 3.7 mg/kg administered once daily via oral gavage for 4 consecutive days beginning 1 hr after infection measured on day 7 post infection relative to control. Format: functional.
Conditions: not given
Put shortly: as §2
As to `CCC[C@H](CO)NC(=O)c1cnc(Oc2ccc3c(c2C)B(O)OC3)cn1`, the survival at 3.7 mg/kg came to 0%.

As for `Cc1c(Oc2cnc(C(=O)NCCO)cn2)ccc2c1B(O)OC2`, the survival at 3.7 mg/kg came to 0%.

The test system of another test is Plasmodium berghei. Briefly: Antimalarial activity against Plasmodium berghei infected in Swiss Webster mouse assessed as mouse survival rate at 33 mg/kg administered once daily via oral gavage for 4 consecutive days beginning 1 hr after infection measured on day 8 post infection relative to control. The class given is functional.
Conditions: not given
Put shortly: as §2
Consider `CCC[C@H](CO)NC(=O)c1cnc(Oc2ccc3c(c2C)B(O)OC3)cn1`, for which the survival at 33 mg/kg worked out at 100%.

Take `Cc1c(Oc2cnc(C(=O)NC(C)CO)cn2)ccc2c1B(O)OC2` (centres undefined): the survival at 33 mg/kg amounted to 0%.

In another test the test system is Plasmodium berghei. Kind of test: Antimalarial activity against Plasmodium berghei infected in Swiss Webster mouse assessed as mouse survival rate at 100 mg/kg administered once daily via oral gavage for 4 consecutive days beginning 1 hr after infection measured on day 10 post infection relative to control.
Conditions: not given
The class given is functional. Put shortly:
as §1
In the case of `CCC[C@H](CO)NC(=O)c1cnc(Oc2ccc3c(c2C)B(O)OC3)cn1`, the survival at 100 mg/kg was determined as 100%.

Regarding `Cc1c(Oc2cnc(C(=O)NCCO)cn2)ccc2c1B(O)OC2`, the survival at 100 mg/kg was 0%.

Consider `Cc1c(Oc2cnc(C(=O)NC(C)CO)cn2)ccc2c1B(O)OC2` (centres undefined), for which the survival at 100 mg/kg came out at 40%.

For another test, the system named is Plasmodium berghei. Briefly: Antimalarial activity against Plasmodium berghei infected in Swiss Webster mouse assessed as mouse survival rate at 1.2 mg/kg administered once daily via oral gavage for 4 consecutive days beginning 1 hr after infection measured on day 6 post infection relative to control. The class given is functional.
Conditions: not given
Put shortly: as §1
Take `CCC[C@H](CO)NC(=O)c1cnc(Oc2ccc3c(c2C)B(O)OC3)cn1`: the survival at 1.2 mg/kg worked out at 100%.

Regarding `Cc1c(Oc2cnc(C(=O)NCCO)cn2)ccc2c1B(O)OC2`, the survival at 1.2 mg/kg was 100%.

The next test concerns Plasmodium berghei. Kind of test: Antimalarial activity against Plasmodium berghei infected in Swiss Webster mouse assessed as mouse survival rate at 11 mg/kg administered once daily via oral gavage for 4 consecutive days beginning 1 hr after infection measured on day 7 post infection relative to control. The class given is functional.
Conditions: not given
Put shortly: as §2
Take `CCC[C@H](CO)NC(=O)c1cnc(Oc2ccc3c(c2C)B(O)OC3)cn1`: the survival at 11 mg/kg was 0%.

For `Cc1c(Oc2cnc(C(=O)NCCO)cn2)ccc2c1B(O)OC2`, the survival at 11 mg/kg was 0%.

Take `Cc1c(Oc2cnc(C(=O)NC(C)CO)cn2)ccc2c1B(O)OC2` (centres undefined): the survival at 11 mg/kg worked out at 40%.

A further test concerns Plasmodium falciparum. Kind of test: Antimalarial activity against chloroquine-resistant Plasmodium falciparum W2 infected in human erythrocytes after 48 hrs by YOYO-1 dye based flow cytometric analysis. Format: functional, cell-based. The note with it: W2, 48 h. Put shortly:
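P. falciparum W2 cultures were exposed to the compound for 48 h, with artemisinin and chloroquine as reference controls. IC50 was taken from two independent replicates.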
(A flow cytometer gives signals particle by particle.)
Regarding `CCC[C@H](CO)NC(=O)c1cnc(Oc2ccc3c(c2C)B(O)OC3)cn1`, the IC50 worked out at 161 nM.

Consider `Cc1c(Oc2cnc(C(=O)NCCO)cn2)ccc2c1B(O)OC2`, for which the IC50 was determined as 372 nM.

Molecule `Cc1c(Oc2cnc(C(=O)NC(C)CO)cn2)ccc2c1B(O)OC2` (centres undefined) showed an IC50 of 342 nM.

A further test deals with Plasmodium berghei. Kind of test: Antimalarial activity against Plasmodium berghei infected in Swiss Webster mouse assessed as mouse survival rate at 33 mg/kg administered once daily via oral gavage for 4 consecutive days beginning 1 hr after infection measured on day 4 post infection relative to control. The class given is functional.
Conditions: not given
Put shortly:
as §2
`CCC[C@H](CO)NC(=O)c1cnc(Oc2ccc3c(c2C)B(O)OC3)cn1`: the survival at 33 mg/kg worked out at 100%.

Consider `Cc1c(Oc2cnc(C(=O)NCCO)cn2)ccc2c1B(O)OC2`, for which the survival at 33 mg/kg came out at 100%.

For the molecule `Cc1c(Oc2cnc(C(=O)NC(C)CO)cn2)ccc2c1B(O)OC2` (centres undefined), the survival at 33 mg/kg was 100%.

In another test the test system is Plasmodium berghei. Briefly: Antimalarial activity against Plasmodium berghei infected in Swiss Webster mouse assessed as mouse survival rate at 3.7 mg/kg administered once daily via oral gavage for 4 consecutive days beginning 1 hr after infection measured on day 6 post infection relative to control. Format: functional.
Conditions: not given
Put shortly: as §2
As for `CCC[C@H](CO)NC(=O)c1cnc(Oc2ccc3c(c2C)B(O)OC3)cn1`, the survival at 3.7 mg/kg was determined as 100%.

`Cc1c(Oc2cnc(C(=O)NCCO)cn2)ccc2c1B(O)OC2`: the survival at 3.7 mg/kg was determined as 100%.

The next test concerns Plasmodium berghei. Kind of test: Antimalarial activity against Plasmodium berghei infected in Swiss Webster mouse assessed as mouse survival rate at 100 mg/kg administered once daily via oral gavage for 4 consecutive days beginning 1 hr after infection measured on day 14 post infection relative to control. The class given is functional.
Conditions: not given
Put shortly:
as §1
Consider `CCC[C@H](CO)NC(=O)c1cnc(Oc2ccc3c(c2C)B(O)OC3)cn1`, for which the survival at 100 mg/kg amounted to 0%.

For the next test, the system named is Plasmodium berghei. Briefly: Antimalarial activity against Plasmodium berghei infected in Swiss Webster mouse assessed as mouse survival rate at 100 mg/kg administered once daily via oral gavage for 4 consecutive days beginning 1 hr after infection measured on day 9 post infection relative to control. The class given is functional.
Conditions: not given
Put shortly:
as §1
As to `CCC[C@H](CO)NC(=O)c1cnc(Oc2ccc3c(c2C)B(O)OC3)cn1`, the survival at 100 mg/kg was determined as 100%.

Take `Cc1c(Oc2cnc(C(=O)NCCO)cn2)ccc2c1B(O)OC2`: the survival at 100 mg/kg worked out at 40%.

`Cc1c(Oc2cnc(C(=O)NC(C)CO)cn2)ccc2c1B(O)OC2` (centres undefined): the survival at 100 mg/kg amounted to 80%.

In another test the test system is Plasmodium berghei. Briefly: Antimalarial activity against Plasmodium berghei infected in Swiss Webster mouse assessed as mouse survival rate at 100 mg/kg administered once daily via oral gavage for 4 consecutive days beginning 1 hr after infection measured on day 5 post infection relative to control. The class given is functional.
Conditions: not given
Put shortly: as §1
In the case of `CCC[C@H](CO)NC(=O)c1cnc(Oc2ccc3c(c2C)B(O)OC3)cn1`, the survival at 100 mg/kg stood at 100%.

With `Cc1c(Oc2cnc(C(=O)NCCO)cn2)ccc2c1B(O)OC2`, the survival at 100 mg/kg was found to be 100%.

For the molecule `Cc1c(Oc2cnc(C(=O)NC(C)CO)cn2)ccc2c1B(O)OC2` (centres undefined), the survival at 100 mg/kg amounted to 100%.

In a further test the test system is Plasmodium berghei. Briefly: Antimalarial activity against Plasmodium berghei infected in Swiss Webster mouse assessed as mouse survival rate at 3.7 mg/kg administered once daily via oral gavage for 4 consecutive days beginning 1 hr after infection measured on day 5 post infection relative to control. The class given is functional.
Conditions: not given
Put shortly:
as §2
With `CCC[C@H](CO)NC(=O)c1cnc(Oc2ccc3c(c2C)B(O)OC3)cn1`, the survival at 3.7 mg/kg was determined as 100%.

In the case of `Cc1c(Oc2cnc(C(=O)NCCO)cn2)ccc2c1B(O)OC2`, the survival at 3.7 mg/kg stood at 100%.

The term IC50 denotes the concentration needed to halve the response being measured.
